Results: PMC3314378 (Journal of Medicinal Chemistry, 2011)

Columns and labels:
[1] = In vitro metabolic stability in hepatic microsomes; format: in vitro ADME, rat; conditions: for metabolic stability in hepatic microsomes: presence of NADPH
Summary of the method: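 Test compound (5 μM) incubated at 37 °C for specified times with rat liver microsomes (1 mg protein/ml) in 100 mM potassium phosphate buffer with NADPH 0 or 1 mM. Chilled, extracted with ice-cold ethyl acetate, dried under nitrogen, redissolved in acetonitrile:water 3:1 with 0.1% formic acid. Analysed by reverse-phase C18 LC (5–95% acetonitrile gradient, 16 min) and electrospray MS, scanning 150–1500 Da.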

[2] = tested on: 8-Br-cAMP-induced renal cyst growth in E13.5 embryonic kidneys; conditions: read-out: IC50 for inhibition of cyst growth; embryonic kidney culture; cited from earlier work
[3] = tested on: 8-Br-cAMP-induced renal cyst growth in E13.5 embryonic kidneys; assay: Embryonic kidney organ culture model of PKD; design: species or system mouse
Summary of the method: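 Mouse E13.5 metanephroi on porous culture inserts in DMEM/Ham's F-12 with L-glutamine, HEPES, insulin, transferrin, selenium, prostaglandin E, T3 and antibiotics. Kept at 37 °C in humidified CO2 for up to 8 days. Medium with 100 μM 8-Br-cAMP, with or without test compound (0, 0.1 or 1 μM), replaced every 12 h. Kidneys photographed by transmitted light at 520 nm; percentage cyst area = total cyst area / total kidney area.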

CFTR = CFTR (Homo sapiens, UniProt P13569); assay: Short-circuit current analysis of CFTR inhibition in CFTR-expressing FRT cells; format: cell-based
Chain of CFTR (P13569 whole entry): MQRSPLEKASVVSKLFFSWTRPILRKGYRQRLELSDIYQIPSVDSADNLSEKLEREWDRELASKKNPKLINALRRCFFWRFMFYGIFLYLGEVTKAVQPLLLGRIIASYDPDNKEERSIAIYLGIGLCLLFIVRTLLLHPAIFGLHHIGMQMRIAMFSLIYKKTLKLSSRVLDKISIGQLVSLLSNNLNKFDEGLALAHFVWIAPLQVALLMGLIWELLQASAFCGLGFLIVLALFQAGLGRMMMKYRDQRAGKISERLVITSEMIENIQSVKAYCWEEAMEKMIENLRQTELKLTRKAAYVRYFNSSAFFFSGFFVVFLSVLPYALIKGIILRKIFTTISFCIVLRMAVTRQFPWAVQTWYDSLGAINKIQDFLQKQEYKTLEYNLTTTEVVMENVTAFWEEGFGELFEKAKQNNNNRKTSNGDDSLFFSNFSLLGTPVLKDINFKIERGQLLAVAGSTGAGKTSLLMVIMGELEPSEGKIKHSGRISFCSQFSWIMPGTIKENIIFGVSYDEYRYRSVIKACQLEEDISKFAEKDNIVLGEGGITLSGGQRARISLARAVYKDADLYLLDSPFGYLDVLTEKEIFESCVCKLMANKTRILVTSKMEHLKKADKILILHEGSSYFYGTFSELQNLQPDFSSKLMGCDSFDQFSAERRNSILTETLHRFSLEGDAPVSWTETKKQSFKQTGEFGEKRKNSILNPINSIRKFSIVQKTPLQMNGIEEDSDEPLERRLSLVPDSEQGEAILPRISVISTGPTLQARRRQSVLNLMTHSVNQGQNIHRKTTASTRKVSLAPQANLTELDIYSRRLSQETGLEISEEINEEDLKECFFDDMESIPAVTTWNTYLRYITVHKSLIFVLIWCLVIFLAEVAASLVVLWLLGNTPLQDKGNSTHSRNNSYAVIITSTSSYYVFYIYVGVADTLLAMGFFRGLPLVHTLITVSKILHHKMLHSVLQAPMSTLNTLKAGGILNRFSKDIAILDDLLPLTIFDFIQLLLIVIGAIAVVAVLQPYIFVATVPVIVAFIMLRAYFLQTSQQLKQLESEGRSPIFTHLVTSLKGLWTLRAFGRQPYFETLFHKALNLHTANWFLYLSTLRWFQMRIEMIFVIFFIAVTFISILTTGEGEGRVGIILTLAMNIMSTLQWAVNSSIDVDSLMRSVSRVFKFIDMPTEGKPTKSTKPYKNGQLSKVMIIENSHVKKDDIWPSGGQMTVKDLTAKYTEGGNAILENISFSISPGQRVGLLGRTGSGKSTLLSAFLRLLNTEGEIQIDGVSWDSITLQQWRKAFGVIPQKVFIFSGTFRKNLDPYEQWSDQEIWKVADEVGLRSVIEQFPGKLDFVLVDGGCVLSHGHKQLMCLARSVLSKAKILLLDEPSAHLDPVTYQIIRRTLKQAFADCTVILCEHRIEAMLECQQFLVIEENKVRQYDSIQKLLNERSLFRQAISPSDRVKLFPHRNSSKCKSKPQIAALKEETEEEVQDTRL
Summary of the method: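 Ussing chamber short-circuit current on CFTR-expressing FRT cell inserts under voltage clamp. Apical buffer 75 mM NaCl + 75 mM Na gluconate, basolateral 150 mM NaCl, pH 7.3, giving a transepithelial chloride gradient. Basolateral membrane permeabilized with 250 μg/mL amphotericin B. CFTR activated with forskolin (20 μM), then serial additions of increasing test compound concentrations, with current recorded continuously.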

human wildtype CFTR = human wildtype CFTR (Homo sapiens, UniProt P13569); assay: Fluorescence plate-reader assay of CFTR-mediated iodide influx; format: cell-based
Chain of human wildtype CFTR (P13569 whole entry): as above
Summary of the method: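 FRT cells co-expressing human wild-type CFTR and YFP-H148Q were plated at 20,000 cells/well in Coon's modified F12 with 10% FBS and assayed 48 h later. After PBS washes, test compound was added for 45 min, then forskolin/IBMX/apigenin cocktail for 15 min. Fluorescence was read 2 s baseline, then 10 s after adding PBS with iodide replacing 137 mM chloride. Initial iodide influx rate by non-linear regression; n=4, S.E.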

Cc1ccc(C2Nc3ccccc3-n3c(-c4ccccc4)c4c(=O)n(C)c(=O)n(C)c4c32)o1 (stereo not drawn) [Compound 8, 7,9-Dimethyl-11-phenyl-6-(5-methylfuran-2-yl)-5,6-dihydro-pyrimido-[4',5'-3,4]pyrrolo[1,2-a]quinoxaline-8,10-(7H,9H)-dione]
loss in hepatic microsomes in the absence of NADPH ([1]; absence of NADPH (data not shown)): No loss | metabolic stability in hepatic microsomes [1]: poor metabolic stability | IC50 [2]: > 500 nM

Cn1c(=O)c2c(-c3ccccc3)n3c(c2n(C)c1=O)C(c1ccc(Br)o1)Oc1ccc([N+](=O)[O-])cc1-3 (stereo not drawn) [Compound 36]
metabolic stability in hepatic microsomes [1]: excellent metabolic stability

Cn1c(=O)c2c(-c3ccccc3)n3c(c2n(C)c1=O)C(c1ccc(Br)o1)Oc1ccc(C(=O)O)cc1-3 (stereo not drawn) [Compound 42, 6-(5-Bromofuran-2-yl)-7,9-dimethyl-8,10-dioxo-11-phenyl-7,8,9,10-tetrahydro-6H-benzo[b]pyrimido [4',5':3,4]pyrrolo [1,2-d][1,4]oxazine-2-carboxylic acid]
improvement of metabolic stability compared to 8 ([1]; hepatic microsomes): > 10 fold | metabolic stability in hepatic microsomes [1]: excellent stability | improvement of potency for inhibition of renal cystogenesis ex vivo over 8 [3]: > 5 fold | extent of CFTR inhibition (CFTR): fully inhibited CFTR

Cn1c(=O)c2c(-c3ccccc3)n3c(c2n(C)c1=O)C(c1ccc(Br)o1)Nc1ccccc1-3 (stereo not drawn) [Compound 18]
metabolic stability in hepatic microsomes [1]: substantially more stable than 8

CCOC(=O)c1ccc2c(c1)-n1c(-c3ccccc3)c3c(=O)n(C)c(=O)n(C)c3c1C(c1ccc(Br)o1)O2 (stereo not drawn) [Compound 40, Ethyl 6-(5-Bromofuran-2-yl)-7,9-dimethyl-8,10-dioxo-11-phenyl-7,8,9,10-tetrahydro-6H-benzo[b]pyrimido [4',5':3,4]pyrrolo[1,2-d][1,4]oxazine-2-carboxylate]
CFTR inhibition activity (human wildtype CFTR): strongly inhibited CFTR

Cc1ccc(C2c3c4c(c(-c5ccccc5)n3-c3ccccc3N2C)c(=O)n(C)c(=O)n4C)o1 (stereo not drawn) [Compound 13]
CFTR inhibition activity (human wildtype CFTR): weakly active

Cn1c(=O)c2c(-c3ccccc3)n3c(c2n(C)c1=O)C(c1ccc(Br)o1)Oc1ccccc1-3 (stereo not drawn) [Compound 31]
metabolic stability in hepatic microsomes [1]: better stability than 8
